Data published in paper PMC3742633 (Molecular cancer therapeutics, 2013).

Assays:
[1] = tested on: H522 human lung adenocarcinoma cells; test: Cell viability, trypan blue exclusion; format: cell-based; conditions: NCI-H522, 48 h, read-out: IC50 cytotoxic effects (viability)
RXF 393 = test: NCI 60 cell line screen, Sulforhodamine B Assay; format: cell-based; conditions: Homo sapiens, RXF 393, 48 h
Method in brief: (§1)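 Run through the NCI-60 screening service: human cancer cell lines exposed to test compound for 48 h. Growth read as cellular protein content by sulforhodamine B staining, and GI50 derived from this.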

LLC tumors [2] = test: 18F-FDG micro-PET imaging of LLC-bearing mice; format: in vivo, C57Bl/6 mice; conditions: 25 mg/kg i.p. once, 45 minutes, normalized to FDG uptake in the cerebellum
Method in brief: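 Tumor-bearing mice were anesthetized with isoflurane and given 200 μCi FDG i.v. by tail vein. Baseline 15-min static micro-PET scans were taken 45 min after tracer (OSEM, 6 subsets/4 iterations). Tumor and cerebellum regions of interest were quantified in quadruplicate. 24 h later, test compound 25 mg/kg i.p. once, then re-scan 45 min later.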

EKVX = test: NCI 60 cell line screen, Sulforhodamine B Assay; format: cell-based; conditions: Homo sapiens, 48 h
Method in brief: as §1

A498 = test: NCI 60 cell line screen, Sulforhodamine B Assay; format: cell-based; conditions: Homo sapiens, A498, 48 h
Method in brief: as §1

TK-10 = test: NCI 60 cell line screen, Sulforhodamine B Assay; format: cell-based; conditions: Homo sapiens, TK-10, 48 h
Method in brief: (§2)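 Run through the National Cancer Institute 60 cell line screening service on its panel of 59 human cancer lines in vitro. Cytostatic/toxic effect was read as cellular protein content (sulforhodamine B) over 48 h.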

HCC-2998 = test: NCI 60 cell line screen, Sulforhodamine B Assay; format: cell-based; conditions: Homo sapiens, HCC 2998, 48 h
Method in brief: as §1

Jurkat and H522 cells = test: Intracellular ATP bioluminescence assay; format: cell-based, human
Method in brief: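 After plating at 1×10^5 cells/well (24 h, 37°C, 5% CO2) and 3 h test compound exposure, adherent cells were washed with cold PBS, lysed in passive lysis buffer and scraped. One freeze (−80°C)/thaw (37°C) cycle, cleared at 4°C. ATP read by firefly luciferase/D-luciferin luminescence at 560 nm against an ATP standard curve, as nmol/mg BCA protein.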

UACC-257 = test: NCI 60 cell line screen, Sulforhodamine B Assay; format: cell-based; conditions: Homo sapiens, UACC-257, 48 h
Method in brief: as §2

IGROV1 = test: NCI 60 cell line screen, Sulforhodamine B Assay; format: cell-based; conditions: Homo sapiens, IGROV-1, 48 h
Method in brief: as §1

[3] = Tolerability of intraperitoneal PFK15; conditions: 25 mg/kg i.p. every three days
MDA-MB-231/ATCC = test: NCI 60 cell line screen, Sulforhodamine B Assay; format: cell-based; conditions: Homo sapiens, MDA-MB-231, 48 h
Method in brief: as §1

ACHN = test: NCI 60 cell line screen, Sulforhodamine B Assay; format: cell-based; conditions: Homo sapiens, 48 h
Method in brief: as §1

[4] = tested on: Jurkat T cell leukemia cells; test: Annexin V / propidium iodide flow cytometry; format: cell-based, human; conditions: five hours
HOP-92 = test: NCI 60 cell line screen, Sulforhodamine B Assay; format: cell-based; conditions: Homo sapiens, HOP-92, 48 h
Method in brief: as §1

KM12 = test: NCI 60 cell line screen, Sulforhodamine B Assay; format: cell-based; conditions: Homo sapiens, KM12, 48 h
Method in brief: as §1

Solubility = format: physicochemical
HS 578T = test: NCI 60 cell line screen, Sulforhodamine B Assay; format: cell-based; conditions: Homo sapiens, 48 h
Method in brief: as §1

hexokinase = test: Activity of purified hexokinase; format: biochemical; conditions: up to 100 μM; data not shown
[5] = tested on: Jurkat T cell leukemia cells; test: Cell viability, trypan blue exclusion; format: cell-based; conditions: Homo sapiens, 48 h, read-out: IC50 cytotoxic effects (viability)
HOP-62 = test: NCI 60 cell line screen, Sulforhodamine B Assay; format: cell-based; conditions: Homo sapiens, HOP-62, 48 h
Method in brief: as §1

Jurkat or H522 cells = test: 2-[1-14C]-deoxy-D-glucose uptake; format: cell-based, human; conditions: three hours exposure, Jurkat and H522
Method in brief: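 Jurkat or H522 cells in RPMI 1640 + 10% FCS + 50 μg/ml gentamycin at 100,000/ml, treated immediately with DMSO vehicle or test compound for 3 h. Washed in glucose-free RPMI, 30 min with inhibitor, then 1 h with 14C-2-deoxyglucose (0.1 μCi/μl stock). Ice-cold washes, 0.5% SDS lysis, scintillation counting; counts normalized to BCA protein.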

U-87 glioblastoma cells = test: U-87 MG xenograft tumor growth; format: in vivo, Balb/C athymic mice; conditions: 25 mg/kg i.p. every 3 days × 4; compared with temozolomide
Method in brief: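 U-87 MG cells from exponential culture (DMEM, 10% FCS) were washed and resuspended in PBS, and 1×10^6 cells were injected s.c. into 20 g Balb/C athymic mice. At 150–200 mg, tumours were randomised to DMSO, test compound (25 mg/kg i.p. every 3 days ×4) or temozolomide (30 mg/kg p.o., 3 days on/3 off). Blinded daily caliper mass = width²×length/2. Two experiments, n=8/group, mean±SD, unpaired two-tailed t-test.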

SR = test: NCI 60 cell line screen, Sulforhodamine B Assay; format: cell-based; conditions: Homo sapiens, 48 h
Method in brief: as §2

SNB-15 = test: NCI 60 cell line screen, Sulforhodamine B Assay; format: cell-based; conditions: Homo sapiens, 48 h
Method in brief: as §2

SW-620 = test: NCI 60 cell line screen, Sulforhodamine B Assay; format: cell-based; conditions: Homo sapiens, SW-620, 48 h
Method in brief: as §2

LLC tumors [6] = test: Lewis lung carcinoma; format: in vivo, C57Bl/6 mice
Method in brief: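 C57Bl/6 mice (20 g) given 1×10^6 LLC cells s.c. in PBS. At 150–200 mg tumor mass, groups of 8 randomized to DMSO or test compound 25 mg/kg i.p. (methods: every 3 days ×4). Blinded caliper tumor mass and body mass recorded daily; lungs examined for metastases after 14 days. Separate subgroup at day 4: tumors assayed for F26BP, plus H&E and anti-cleaved caspase 3 immunohistochemistry on formalin-fixed paraffin sections.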

LOX IMVI = test: NCI 60 cell line screen, Sulforhodamine B Assay; format: cell-based; conditions: Homo sapiens, 48 h
Method in brief: as §1

[7] = four days after initiation, n=4

## O=C(C=Cc1ccc2ccccc2n1)c1ccncc1 [PFK15, 1-(4-pyridinyl)-3-(2-quinolinyl)-2-propen-1-one]
[1]
  IC50: 0.72 µM
RXF 393
  GI50: 1.7 µM
LLC tumors [2]
  reduction in 18F-FDG uptake: ~ 50%
EKVX
  GI50: 12.9 µM
A498
  GI50: 11.8 µM
TK-10
  GI50: 4.07 µM
HCC-2998
  GI50: 1.91 µM
Jurkat and H522 cells; 5 mM glucose + 1 mM pyruvate, p value = 0.0017
  PFK15-mediated ATP depletion [% control]: 45.62 ± 1.72%
Jurkat and H522 cells; 5 mM glucose alone
  PFK15-mediated ATP depletion [% control]: 5.29 ± 0.85%
Jurkat and H522 cells; addition of 4 mM glutamine, data not shown
  reversal of ATP depletion by glutamine: could not be significantly reversed
Jurkat and H522 cells; addition of 10 mM lactate, data not shown
  reversal of ATP depletion by lactate: could not be significantly reversed
Jurkat and H522 cells; three hours exposure, Jurkat and H522
  effect on intracellular ATP: reduced
UACC-257
  GI50: 3.98 µM
IGROV1
  GI50: 4.37 µM
[3]
  body mass loss: < 10%
  end organ toxicity based on blood, urine and histological analyses: no end organ toxicity
MDA-MB-231/ATCC
  GI50: 2.04 µM
ACHN
  GI50: 2.04 µM
[4]; 3 μM
  cells undergoing early apoptosis (Annexin V+/PI−): increased
[4]; 3 and 20 μM
  cells undergoing late apoptosis (Annexin V+/PI+): dose-dependent increase
HOP-92
  GI50: 3.02 µM
KM12
  GI50: 1.95 µM
Solubility
  solubility: limited solubility
HS 578T
  GI50: 20.9 µM
hexokinase
  inhibition of activity of purified hexokinase: not inhibit
[5]
  IC50: 2.42 µM
HOP-62
  GI50: 2.34 µM
Jurkat or H522 cells
  effect on glucose uptake (14C-2DG): reduced
U-87 glioblastoma cells
  activity against glioblastoma growth (U-87 MG): lower than that observed by temozolomide
SR
  GI50: 0.23 µM
SNB-15
  GI50: 11.2 µM
SW-620
  GI50: 1.7 µM
LLC tumors [6]; PFK15 i.p., C57Bl/6 mice
  effect on body mass of LLC-bearing mice: without a major effect
LLC tumors [6]; PFK15 i.p., C57Bl/6 mice, 14 days
  growth of established LLC tumors: statistically significant reduction
LLC tumors [6]; after 14 days
  lung metastases in LLC-bearing mice: no lung metastases
LLC tumors [6]; [7]
  cells positive for cleaved caspase 3 by immunohistochemistry: marked increase
  tumor-associated F26BP: reduced
LOX IMVI
  GI50: 1.66 µM
